Reference: ChEMBL document CHEMBL3259729, “Optimizing the Physicochemical Properties of Raf/MEK Inhibitors by Nitrogen Scanning” (ACS Med Chem Lett, 2014)
≈ marks a conversion by molar mass, not a printed value.

How the values were obtained:
[1] = AUC in BALB-nu/nu mouse at 100 mg/kg, po measured after 24 hrs by LC-MS/MS analysis; format: ADME, organism-based; parameters: time < 24 hr, dose 100 mg/kg, route oral; conditions: plasma
How it was run: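 Mice dosed orally at 100 mg/kg as a solution in 5% DMSO, 5% Cremophor EL, 15% PEG400, 15% 2-hydroxypropyl-β-cyclodextrin and 60% water.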

[2] = tested on: HT-29; assay: Inhibition of human HT-29 cell growth; format: functional, cell-based
[3] = biological target: Dual specificity mitogen-activated protein kinase kinase 1 (Homo sapiens, UniProt Q02750, S218E/S222E); assay: Inhibition of constitutively active MEK1 S218E,S222E mutant (unknown origin) assessed as MAP kinase 2/Erk2-mediated FAM-Erktide phosphorylation using MAP kinase 2/Erk2 as substrate preincubated for 30 mins by IMAP fluorescence polarization assay
[4] = Membrane permeability of the compound at pH 6.5 by PAMPA PSR4p assay; format: physicochemical; conditions: read-out: permeability
[5] = Intrinsic clearance in human liver microsomes at 5 uM by LC/MS/MS analysis; format: ADME; conditions: read-out: CLH
[6] = biological target: T1, Cytochrome P450 2C9 (Homo sapiens, UniProt P11712); assay: Inhibition of CYP2C9 in human liver microsomes using diclofenac as substrate measured after 30 mins preincubation by LC-MS/MS analysis in absence of NADPH; format: ADME
How it was run: (§1)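 The IC50 is determined after a 30 min preincubation without NADPH.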

[7] = biological target: T1, Cytochrome P450 2C9; assay: Inhibition of CYP2C9 in human liver microsomes using diclofenac as substrate measured after 30 mins preincubation by LC-MS/MS analysis in presence of NADPH; format: ADME
How it was run: (§2)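 The IC50 is determined after a 30 min preincubation with NADPH.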

[8] = biological target: T2, Cytochrome P450 3A4 (Homo sapiens, UniProt P08684); assay: Inhibition of CYP3A4 in human liver microsomes using midazolam as substrate measured after 30 mins preincubation by LC-MS/MS analysis in absence of NADPH; format: ADME; how it was run: as §1
[9] = biological target: T2, Cytochrome P450 3A4; assay: Inhibition of CYP3A4 in human liver microsomes using midazolam as substrate measured after 30 mins preincubation by LC-MS/MS analysis in presence of NADPH; format: ADME; how it was run: as §2
[10] = Clearance in Crlj:CD rat at 2.5 mg/kg, iv and 5 mg/kg, po by LC-MS/MS analysis; format: ADME, organism-based; conditions: in vivo
[11] = Bioavailability in Crlj:CD rat at 2.5 mg/kg, iv and 5 mg/kg, po by LC-MS/MS analysis; format: ADME, organism-based; conditions: in vivo
[12] = Bioavailability in cynomolgus monkey at 2.5 mg/kg, iv and 5 mg/kg, po by LC-MS/MS analysis; format: ADME, organism-based, Macaca fascicularis; conditions: in vivo
[13] = Dissociation constant, pKa of the compound at 10 mM by spectroscopic titration analysis; format: physicochemical
[14] = tested on: C32; assay: Growth inhibition of human C32 cells harboring B-Raf V600E mutant
[15] = tested on: Mus musculus; assay: Toxicity in po dosed BALB-nu/nu mouse xenografted with human C32 cells assessed as body weight administered qd for 11 days; format: organism-based; conditions: in vivo, 264 h
[16] = Saturated solubility of the compound in fasted state simulated intestinal fluid after 24 hrs by shaking flask method; format: ADME; conditions: fasted state simulated intestinal fluid (FaSSIF)
How it was run: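 Free crystalline form equilibrated for 24 h in FaSSIF, and the saturated concentration was reported.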

[17] = Clearance in BALB-nu/nu mouse at 2.5 mg/kg, iv and 5 mg/kg, po by LC-MS/MS analysis; format: ADME, organism-based; conditions: in vivo
[18] = tested on: C32; assay: Antitumor activity against human C32 cells xenografted in po dosed BALB-nu/nu mouse assessed as tumor growth inhibition administered qd for 11 days; format: functional; conditions: for ED50: Mus musculus, C32, po, 264 h
How it was run: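 C32 cells implanted subcutaneously in the right flank of BALB-nu/nu mice, with tumors established before treatment. Compound given orally once daily for 11 days (day 0 to day 10). Tumor size measured twice per week. Values are mean SD, n = 4.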

[19] = Bioavailability in BALB-nu/nu mouse at 2.5 mg/kg, iv and 5 mg/kg, po by LC-MS/MS analysis; format: ADME, organism-based; conditions: in vivo
[20] = Clearance in cynomolgus monkey at 2.5 mg/kg, iv and 5 mg/kg, po by LC-MS/MS analysis; format: ADME, organism-based, Macaca fascicularis; conditions: in vivo
[21] = tested on: Mus musculus; assay: Toxicity in po dosed BALB-nu/nu mouse xenografted with human C32 cells assessed as adverse clinical signs administered qd for 11 days; format: organism-based; conditions: in vivo, 264 h
[22] = biological target: RAF proto-oncogene serine/threonine-protein kinase (Homo sapiens, UniProt P04049); assay: Inhibition of truncated active C-Raf (unknown origin) assessed as MEK1 phosphorylation using inactive MEK1 K97R as substrate after 45 mins
[23] = tested on: HCT-116; assay: Inhibition of human HCT116 cell growth after 96 hrs by counting kit-8 analysis; format: functional, cell-based; conditions: HCT-116, 96 h
[24] = Solubility of the compound in fasted state simulated intestinal fluid by LYSA method; format: ADME; conditions: fasted state simulated intestinal fluid (FaSSIF)
[25] = Supersaturated solubility of the compound in fasted state simulated intestinal fluid after 4 hrs by miniscale dissolution test; format: ADME; conditions: fasted state simulated intestinal fluid (FaSSIF)

Chain of RAF proto-oncogene serine/threonine-protein kinase (P04049 whole entry, the tested form may be a part): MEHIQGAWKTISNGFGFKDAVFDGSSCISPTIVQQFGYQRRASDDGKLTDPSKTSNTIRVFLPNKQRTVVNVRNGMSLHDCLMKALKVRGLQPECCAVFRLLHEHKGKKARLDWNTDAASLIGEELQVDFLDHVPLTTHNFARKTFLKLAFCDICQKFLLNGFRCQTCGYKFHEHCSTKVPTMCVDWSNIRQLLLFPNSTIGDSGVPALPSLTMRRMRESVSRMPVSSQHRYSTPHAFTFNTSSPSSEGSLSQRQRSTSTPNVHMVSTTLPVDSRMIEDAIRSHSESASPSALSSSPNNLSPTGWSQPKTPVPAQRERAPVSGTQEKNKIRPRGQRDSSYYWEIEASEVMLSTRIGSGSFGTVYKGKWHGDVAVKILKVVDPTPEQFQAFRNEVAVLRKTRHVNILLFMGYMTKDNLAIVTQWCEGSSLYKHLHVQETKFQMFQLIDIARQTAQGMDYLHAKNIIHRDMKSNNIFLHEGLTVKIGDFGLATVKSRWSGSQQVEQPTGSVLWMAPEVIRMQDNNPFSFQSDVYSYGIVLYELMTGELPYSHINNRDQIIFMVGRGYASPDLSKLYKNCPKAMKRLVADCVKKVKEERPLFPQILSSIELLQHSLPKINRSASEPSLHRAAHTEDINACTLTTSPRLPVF
Chain of Dual specificity mitogen-activated protein kinase kinase 1 (Q02750 whole entry S218E/S222E): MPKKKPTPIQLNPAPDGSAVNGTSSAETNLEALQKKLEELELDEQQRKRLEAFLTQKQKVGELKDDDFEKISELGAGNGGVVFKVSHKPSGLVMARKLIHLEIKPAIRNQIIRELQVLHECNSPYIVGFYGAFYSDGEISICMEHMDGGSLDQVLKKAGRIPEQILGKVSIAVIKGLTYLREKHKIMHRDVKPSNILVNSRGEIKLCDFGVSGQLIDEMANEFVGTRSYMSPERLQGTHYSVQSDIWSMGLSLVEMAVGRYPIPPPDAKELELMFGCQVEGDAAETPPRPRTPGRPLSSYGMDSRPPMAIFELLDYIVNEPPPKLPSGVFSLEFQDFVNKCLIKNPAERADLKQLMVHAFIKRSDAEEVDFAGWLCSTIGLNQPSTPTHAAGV
T2 sequence (P08684 whole entry): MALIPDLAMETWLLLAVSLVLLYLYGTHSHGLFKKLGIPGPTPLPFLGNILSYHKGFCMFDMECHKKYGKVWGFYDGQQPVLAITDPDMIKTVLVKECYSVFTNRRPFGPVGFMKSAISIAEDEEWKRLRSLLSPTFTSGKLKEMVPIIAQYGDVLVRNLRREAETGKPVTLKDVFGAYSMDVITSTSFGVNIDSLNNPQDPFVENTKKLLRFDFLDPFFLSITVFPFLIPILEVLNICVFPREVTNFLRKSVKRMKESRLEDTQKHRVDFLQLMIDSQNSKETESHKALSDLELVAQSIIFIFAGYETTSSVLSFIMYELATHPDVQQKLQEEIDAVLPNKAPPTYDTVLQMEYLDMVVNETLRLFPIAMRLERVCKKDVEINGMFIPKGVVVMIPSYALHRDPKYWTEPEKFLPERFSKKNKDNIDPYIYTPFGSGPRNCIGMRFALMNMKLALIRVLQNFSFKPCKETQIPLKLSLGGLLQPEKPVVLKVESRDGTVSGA
T1 sequence (P11712 whole entry): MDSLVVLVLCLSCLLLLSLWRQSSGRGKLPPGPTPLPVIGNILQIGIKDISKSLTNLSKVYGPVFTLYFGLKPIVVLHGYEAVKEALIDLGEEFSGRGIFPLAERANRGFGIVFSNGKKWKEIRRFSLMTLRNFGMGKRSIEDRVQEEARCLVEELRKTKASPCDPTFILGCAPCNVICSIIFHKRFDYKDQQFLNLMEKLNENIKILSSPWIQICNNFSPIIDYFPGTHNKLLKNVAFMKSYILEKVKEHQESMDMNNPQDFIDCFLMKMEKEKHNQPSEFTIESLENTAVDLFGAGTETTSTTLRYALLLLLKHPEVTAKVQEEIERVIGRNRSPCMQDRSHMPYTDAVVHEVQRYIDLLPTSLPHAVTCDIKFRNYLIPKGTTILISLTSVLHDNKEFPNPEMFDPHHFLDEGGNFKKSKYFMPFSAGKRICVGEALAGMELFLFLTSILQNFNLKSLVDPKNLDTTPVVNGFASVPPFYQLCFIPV

Row | Compound | AUC at 24 h [1] [µM·h] | IC50 [2] [nM] | IC50 [3] [nM] | microsomal CLint at 5 µM [5] [µL/min/mg] | IC50 [22] [nM] | IC50 [23] [nM] | solubility [24] [µg/mL] | also measured
1 | CNS(=O)(=O)[N-]c1cccc(Cc2c(C)c3ccc(OC(=O)N(C)C)cc3oc2=O)c1.[Na+] | 78 |  |  |  |  |  |  | 
2 | CNS(=O)(=O)Nc1cccc(Cc2c(C)c3cc(C)c(OC(=O)N(C)C)cc3oc2=O)c1 | 18 | 8 | 29 | 17 |  |  |  | Papp [4]: 4 ×10⁻⁶ cm/s
3 | CNS(=O)(=O)Nc1cccc(Cc2c(C)c3ccc(OC(=O)N(C)C)cc3oc2=O)c1 |  | 9 | 110 | 20 |  |  |  | IC50 [6]: 29 µM; IC50 [7]: 96 µM; IC50 [8]: 13 µM; IC50 [9]: 5.6 µM
4 | CNS(=O)(=O)Nc1cccc(Cc2c(C)c3ccc(Oc4ncccn4)cc3oc2=O)c1F | 425 |  | 97 | 6.7 |  |  |  | clearance [10]: 6.6 mL/min/kg; IC50 [6]: 19 µM; bioavailability [11]: 84%; IC50 [7]: 19 µM; bioavailability [12]: 59%; pKa at 10000 µM [13]: 8.86; IC50 [14]: 57 nM; Activity [15]: Non-toxic; solubility thermodynamic at 24 h [16]: 5.5 µg/mL (≈ 11.7 µM); IC50 [8]: 26 µM; IC50 [9]: 11 µM; clearance [17]: 6.8 mL/min/kg; TGI [18]: 96%; ED50 [18]: 1.44 mg/kg; bioavailability [19]: 75%; clearance [20]: 0.9 mL/min/kg; Activity [21]: Non-toxic
5 | CNS(=O)(=O)Nc1cccc(Cc2c(C)c3ccc(OC(=O)N(C)C)nc3oc2=O)c1 |  | 600 | 440 | 3 | 2500 | 1100 | 43 (≈ 96.3 µM) | Papp [4]: 3 ×10⁻⁶ cm/s
6 | CNS(=O)(=O)Nc1cccc(Cc2c(C)c3ccc(OC(=O)N(C)C)cc3oc2=O)n1 | 314 | 73 | 110 | 7 | 70 | 270 | 320 (≈ 717 µM) | Papp [4]: 6 ×10⁻⁶ cm/s
7 | CNS(=O)(=O)Nc1cc(Cc2c(C)c3ccc(OC(=O)N(C)C)cc3oc2=O)ccn1 | 134 | 25 | 99 | 6 | 32 | 32 | 55 (≈ 123 µM) | IC50 [6]: > 100 µM; IC50 [7]: > 100 µM; IC50 [8]: > 100 µM; Papp [4]: 7 ×10⁻⁶ cm/s; IC50 [9]: > 100 µM
8 | CNS(=O)(=O)Nc1cncc(Cc2c(C)c3ccc(OC(=O)N(C)C)cc3oc2=O)c1 |  | > 10000 | > 50000 |  | > 50000 | > 10000 | 240 (≈ 538 µM) | 
9 | CNS(=O)(=O)Nc1ccnc(Cc2c(C)c3cc(C)c(OC(=O)N(C)C)cc3oc2=O)c1 |  | 5700 | 37000 |  | 27000 | > 10000 | 425 (≈ 923 µM) | 
10 | CNS(=O)(=O)Nc1nccc(Cc2c(C)c3ccc(Oc4ccccc4)cc3oc2=O)c1F |  |  | 76 |  | 21 | 110 |  | 
11 | CNS(=O)(=O)Nc1nccc(Cc2c(C)c3ccc(Oc4ccccn4)cc3oc2=O)c1F |  |  | 190 |  | 81 | 45 |  | 
12 | CNS(=O)(=O)Nc1nccc(Cc2c(C)c3ccc(Oc4cnccn4)cc3oc2=O)c1F |  |  | 650 |  | 56 | 900 |  | 
13 | CNS(=O)(=O)Nc1cccc(Nc2c(C)c3ccc(Oc4ncccn4)cc3oc2=O)c1 |  |  | > 50000 |  | > 50000 | > 10000 |  | 
14 | CNS(=O)(=O)[N-]c1cccc(Cc2c(C)c3ccc(Oc4ncccn4)cc3oc2=O)c1F.[K+] |  |  |  |  |  |  |  | solubility at 4 h [25]: 12 µg/mL
15 | CNS(=O)(=O)[N-]c1nccc(Cc2c(C)c3ccc(Oc4ncccn4)cc3oc2=O)c1F.[K+] [AVUTOMETINIB POTASSIUM] |  |  |  |  |  |  |  | solubility at 4 h [25]: 57 µg/mL
16 | CNS(=O)(=O)Nc1nccc(Cc2c(C)c3ccc(Oc4ncccn4)cc3oc2=O)c1F [AVUTOMETINIB] | 2830 |  |  | 0.5 | 56 | 40 | 159 (≈ 337 µM) | clearance [10]: 0.7 mL/min/kg; IC50 [6]: 12 µM; bioavailability [11]: 66%; IC50 [7]: 60 µM; bioavailability [12]: 82%; pKa at 10000 µM [13]: 7.02; IC50 [14]: 47 nM; Activity [15]: Non-toxic; solubility thermodynamic at 24 h [16]: 2.7 µg/mL (≈ 5.73 µM); IC50 [8]: > 100 µM; IC50 [9]: > 100 µM; clearance [17]: 1.1 mL/min/kg; TGI [18]: 118%; ED50 [18]: 0.09 mg/kg; bioavailability [19]: 93%; clearance [20]: 0.1 mL/min/kg; Activity [21]: Non-toxic
